Published values collected from several papers.
Protocols differ between the studies behind these lines. ≈ marks a conversion by molar mass, not a printed value.

COc1ccccc1NC(=O)/C=C/c1ccc2c(c1)C=CC(C)(C)O2  viability (rat Primary cortical neuron; cell growth or viability, MTT; 1 µM, 12 h): 83%
CC(C)C[C@H](NC(=O)[C@@H](NC(=O)N[C@@H](Cc1ccccc1)C(=O)O)[C@@H]1CCN=C(N)N1)C(=O)N[C@H](C=O)Cc1ccccc1  IC50 (Human coronavirus 229E; viral replication; Huh7.5): 23.7 µM
COC1=C2C[C@@H](C)C[C@H](OC)[C@H](O)[C@@H](C)/C=C(\C)[C@H](OC(N)=O)[C@@H](OC)/C=C\C=C(/C)C(=O)NC(=CC1=O)C2=O  IC50 (Human coronavirus 229E; viral replication; Calu-3): 8.71 µM
O=C(Cc1ccc2ccccc2c1)N[C@@H](Cc1ccccc1)C(=O)N[C@H](Cc1ccccc1)C(=O)N[C@@H](Cc1ccc(OP(=O)(O)O)cc1)C(=O)O  IC50 (HeLa; cell growth or viability, MTT; 48 h): > 500 µM
Cc1cccc(CSc2nccc(OCCOc3cc(=O)oc4ccccc34)n2)c1  inhibition (Human coronavirus 229E; cytopathic effect; A549; 12.5 µM): 38.1%
Nc1ncnc2c([C@@H]3N[C@H](CO)[C@@H](O)[C@H]3O)c[nH]c12  inhibition (Japanese encephalitis virus; viral replication, inhibitor; Vero 76; 0.1 µM): 0%
O=c1cc(OCCCOc2ccnc(SCc3ccc(F)cc3)n2)c2cc(F)ccc2o1  inhibition (Human coronavirus 229E; cytopathic effect; A549; 6.25 µM): 34.9%
CCCCCC/C=C\CCCCCCCCCC(=O)CP(=O)(O)O  MIC (Enterococcus faecalis; microbial growth; ATCC33186): 12.5 µg/mL (≈ 34.7 µM)
NC(=O)c1ncn([C@@H]2O[C@H](CO)[C@@H](O)[C@H]2O)n1  IC50 (Human coronavirus 229E; viral replication; Huh7.5): 25.1 µM
CCCCCCCCCCCCCCCC(=O)NP(=O)(O)O  MIC (Enterococcus faecalis; microbial growth; ATCC33186): 200 µg/mL (≈ 596 µM)
CC[C@H](C)C[C@H](C)CCCCCCCCC(=O)N[C@H]1C[C@@H](O)[C@@H](NCCN)NC(=O)[C@@H]2[C@@H](O)CCN2C(=O)[C@H]([C@H](O)CCN)NC(=O)[C@H]([C@H](O)[C@@H](O)c2ccc(O)cc2)NC(=O)[C@@H]2C[C@@H](O)CN2C(=O)[C@H]([C@@H](C)O)NC1=O  MIC50 (Aspergillus fumigatus; microbial growth, broth dilution; MF5668): 0.016 µg/mL (≈ 0.0146 µM)
O=C(CCCCC1CCCCC1)CP(=O)(O)O  MIC (Enterococcus faecalis; microbial growth; ATCC33186): > 200 µg/mL
COc1c(C)c2c(c(O)c1C/C=C(\C)CCC(=O)O)C(=O)OC2  IC50 (Human coronavirus 229E; viral replication; Calu-3): 2.11 µM
C=CCCCCCCCCC(=O)C(F)(F)P(=O)(O)O  MIC (Enterococcus faecalis; microbial growth; ATCC33186): > 200 µg/mL
COc1ccc(NC(=O)/C=C/c2ccc3c(c2)C=CC(C)(C)O3)cc1  viability (rat Primary cortical neuron; cell growth or viability, MTT; 1 µM, 12 h): 87%
CCOC(=O)C1=C[C@@H](OC(CC)CC)[C@H](NC(C)=O)[C@@H](N)C1  inhibition (Human coronavirus 229E; cytopathic effect; A549; 50 µM): 72.8%
O=C(CCCCCCCCCCOc1ccccc1)CP(=O)(O)O  MIC (Enterococcus faecalis; microbial growth; ATCC33186): 50 µg/mL (≈ 140 µM)
COc1cccc(NC(=O)/C=C/c2ccc3c(c2)C=CC(C)(C)O3)c1  viability (rat Primary cortical neuron; cell growth or viability, MTT; 1 µM, 12 h): 87%
